Screening data: PubChem, several laboratories
Sampled rows, rich in hits. Any-hit rate of the full collection: about 1.8%.
SKN-1 inh – suppressors of acrylamide-induced Pgst-4::GFP reporter in worms, primary screen, SKN-1 inhibitor project, whole organism, uHTS, GFP/RFP fluorescence ratio, strain VP596. hit rate 0.49% among 360,000. C. elegans VP596 Pgst-4::GFP/RFP ratio, 24 h. inhibition, % at 21.8 µM;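 active = interference check ratio from 0.5 to 1.5 plus GFP to RFP signal ratio inhibition reaching or exceeding a fixed threshold, cut at about 30% in these data, passing the limit was not always enough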
MIN6 prolif – inducers of MIN6 beta-cell proliferation, primary screen, ATP luminescence, uHTS; MIN6 cells proliferation, ATPlite luminescence, 48 h; cells starved in 0.2% serum; 100% = growth in 10% serum; proliferation, % at 10 µM; hit rate 0.29% among 330,000; AID 2380, 2010;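 active = compounds whose signal lies at least 3.5 SD above the mean of all wells on their plate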
MsrA inhibitor – bovine MsrA enzyme inhibitors, primary screen, biochemical, absorbance, HTS. Methionine sulfoxide reductase A (Bos taurus). purified bovine MsrA, absorbance read-out. inhibition, % at 15.5 µM. hit rate 0.75% among 360,000. AID 651718, 2012; in the data active = inhibition above about 4.5%
DAGLB inhibitor – DAGLB lipase inhibitors, primary screen, biochemical, fluorescence, HTS; Diacylglycerol lipase-beta (Homo sapiens), Q8NCG7; HEK293T DAGLB membrane lysate, EnzChek fluorogenic substrate; inhibition, % at 5.17 µM; hit rate 0.059% among 340,000; AID 504411, 2011; in the data active = inhibition above about 34%
Target sequence (Q8NCG7 whole entry, looked up): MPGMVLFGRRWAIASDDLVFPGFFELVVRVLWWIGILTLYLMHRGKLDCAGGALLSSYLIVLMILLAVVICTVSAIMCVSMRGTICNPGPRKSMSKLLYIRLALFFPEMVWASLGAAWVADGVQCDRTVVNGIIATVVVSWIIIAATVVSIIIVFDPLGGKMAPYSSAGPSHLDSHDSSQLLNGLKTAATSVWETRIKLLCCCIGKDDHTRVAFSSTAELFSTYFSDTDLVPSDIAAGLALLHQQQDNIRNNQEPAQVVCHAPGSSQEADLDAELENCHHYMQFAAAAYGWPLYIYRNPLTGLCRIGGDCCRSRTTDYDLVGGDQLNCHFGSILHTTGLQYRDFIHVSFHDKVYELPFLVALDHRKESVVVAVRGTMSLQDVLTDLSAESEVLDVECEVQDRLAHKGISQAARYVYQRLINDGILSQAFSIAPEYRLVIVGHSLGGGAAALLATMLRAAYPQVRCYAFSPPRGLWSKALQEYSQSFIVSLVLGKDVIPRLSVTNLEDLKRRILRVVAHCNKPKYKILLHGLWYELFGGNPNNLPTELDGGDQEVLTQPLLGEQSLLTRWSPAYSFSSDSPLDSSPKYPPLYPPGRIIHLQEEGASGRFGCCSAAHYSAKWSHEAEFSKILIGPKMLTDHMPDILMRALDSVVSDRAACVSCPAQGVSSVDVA
MT1-MMP act inh – blockers of MT1-MMP proenzyme processing, primary screen, HT1080 RFP-PRO-GFP cells, GFP/RFP fluorescence; GFP/RFP ratio fluorescence, overnight; percent of plate control window, DMSO zero; GFP/RFP ratio change, % at 20 µM; hit rate 0.061% among 360,000;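 active = GFP/RFP ratio change of at least 30% with cell ATP level not reduced by more than half and red fluorescence within 50% of control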
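Test system: HT1080 cells expressing an RFP-PRO-GFP fluorescent reporter construct / Compound dosing: single-point 20 µM compound, 1% DMSO / Schedule: cells overnight before dosing, compound overnight, 37 °C, 5% CO2 / Evaluation: GFP/RFP fluorescence ratio / Control set: DMSO and RFP-L50D-GFP cell wells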
MsrA act – bovine MsrA enzyme activators, primary screen, biochemical, absorbance, HTS; activation, % at 10.6 µM; hit rate 0.3% among 360,000; Methionine sulfoxide reductase A (Bos taurus); purified bovine MsrA, absorbance read-out; AID 602163, 2012; in the data active = activation above about 7.5%
Numbers stand for hits; - = inactive; . = no result shown.

SMILES	SKN-1 inh	MIN6 prolif	MsrA inhibitor	DAGLB inhibitor	MT1-MMP act inh	MsrA act
O=C(Sc1ccc(Cl)cc1)c1ccccn1	55.4	-	-	-	-	-
NNC(=O)c1ccc(N2CCc3ccccc32)c([N+](=O)[O-])c1	-	-	-	-	-	-
O=S1(=O)c2ccc(Br)cc2OC2CCCC[C@@H]2N1Cc1ccccc1 (stereo partly drawn)	.	.	-	.	.	.
Cc1cccc(OCC(=O)NCCNC(=O)c2ccccn2)c1	-	-	-	-	-	-
O=[N+]([O-])c1ccc(N2CCN(C(=S)Nc3ccc(F)cc3F)CC2)cc1	-	-	-	-	-	-
CCOc1ccc2nc(NC(=O)CN3CCC(n4nnc5cc(C(F)(F)F)ccc54)CC3)sc2c1	39	-	-	-	-	-
CCC(C(=O)Nc1cccc(S(=O)(=O)N(C)c2ccccc2)c1)c1ccccc1 (stereo not drawn)	40.3	-	-	-	-	-
CC1CN(S(=O)(=O)c2cccc(C(=O)OCC(=O)Nc3ccc4c(c3)OCO4)c2)CC(C)O1 (stereo not drawn)	43.8	-	-	-	-	-
CC(C)(C)NC(=O)CN(C(=O)CCN1CCCc2ccccc21)C(C)(C)C	39.8	-	-	-	-	-
C=CCC(=O)NC1CCCc2c1cnn2-c1cc(F)cc(F)c1 (stereo not drawn)	-	-	-	-	-	-
O=c1c2ccc([N+](=O)[O-])cc2ncn1CCOc1ccc(Cl)cc1	-	-	-	-	-	-
C[C@H](O)[C@@H]1C(=O)N2CCc3c([nH]c4cccc(-c5ccccc5)c34)[C@@H]2C[C@@H]1N(C)CC1CCCCC1	.	.	-	.	.	.
CN1C[C@@H]2[C@@H]3C(=O)N(Cc4ccccc4)C(=O)[C@@H]3[C@](Cc3ccccc3)(C1=O)N2C(=O)c1ccccc1	-	.	-	-	-	-
Cc1cccc(C)c1[N+](=O)[O-]	.	.	-	.	.	.
CC(=O)c1ccc(OCc2cc(C(=O)NC(C)c3cnn(C)c3)no2)cc1 (stereo not drawn)	-	-	-	-	-	-
Cc1ccc(-c2nc(-c3ccncc3)no2)cc1	42	.	-	-	-	-
COC(=O)C1(F)C(=O)NC(=O)NC1OC (stereo not drawn)	.	.	-	.	.	.
O=C(OCC(=O)N1N=C(c2ccc(Cl)cc2)CC1c1ccco1)c1ccccc1O (stereo not drawn)	38.5	-	-	-	-	-
O=[N+]([O-])c1ccc(S(=O)(=O)Nc2nc(-c3ccccc3)cs2)cc1	-	-	-	-	-	-
CC(=O)COc1cc2c(-c3cc4ccccc4o3)cc(=O)oc2cc1C	-	-	7.1	-	-	-
C(=Nc1ccc(Nc2ccccc2)cc1)c1ccc2ccccc2c1	-	.	.	-	43.5	-
Cc1cc(C)n(Cc2ccc(C(=O)NCc3ccco3)o2)n1	35.8	-	-	-	-	-
Clc1cccc(-c2nc3ccc(Br)cn3c2Cc2ccsc2)c1	36	.	-	.	-	-
CN(C)C(=O)c1cccc(-c2cnc3c(NC=O)cc(-c4ccc(N(C)C)cc4)cn23)c1	36	.	-	.	-	-
COc1ccc(N(CC(=O)N/N=C/c2ccc(N(C)C)cc2)S(=O)(=O)c2ccccc2)cc1	-	-	4.6	-	-	-
SMILES	SKN-1 inh	MIN6 prolif	MsrA inhibitor	DAGLB inhibitor	MT1-MMP act inh	MsrA act
Cc1c(N2C(=O)/C(=C/c3ccccc3)SC2=S)c(=O)n(-c2ccccc2)n1C	-	-	4.5	-	-	-
CCCCn1cc([N+](=O)[O-])nc1C	-	-	-	-	-	-
O=C(/C=C/c1cccs1)Nc1nc(-c2ccccc2)cs1	-	-	-	-	-	-
COc1ccc(/C=N/NC(=O)c2ccc(COc3ccccc3Cl)o2)cc1	38	-	-	-	-	-
Brc1ccc(C=Nc2ccc(Nc3ccccc3)cc2)s1	-	.	.	-	48.9	-
COc1ccc(C(CC(=O)N2CCCC2)c2c(OC)cc(OC)c3c(-c4ccccc4)cc(=O)oc23)cc1 (stereo not drawn)	-	-	-	-	-	9.0
C=CCNc1nc(-c2ccc([N+](=O)[O-])cc2)cs1	51	-	-	-	-	-
COc1ccc2[nH]c(C(=O)O)c(NS(=O)(=O)c3ccc(Cl)s3)c2c1	-	-	-	-	-	-
CC1CN(C(=O)c2cccs2)CCN1C(=O)c1cccs1 (stereo not drawn)	43	-	-	-	-	-
Nc1nc2cc3c(cc2cc1C(=O)NCCc1c[nH]c2ccccc12)OCO3	.	.	-	.	.	.
CC(C)OCCCn1c(=S)[nH]c2ccc(N3CCOCC3)cc2c1=O	-	-	-	-	-	-
Cc1ccc(NC(=O)C2CC(O)CN2C(=O)OCc2ccccc2)c(C)c1 (stereo not drawn)	-	-	-	-	-	-
CN(N=Nc1cccc([N+](=O)[O-])c1)c1ccccc1	48	-	-	-	-	-
COC(=O)C1(C(=O)OC)c2ccccc2CN(S(=O)(=O)c2ccc(C)cc2)C1CC(C)=O (stereo not drawn)	-	.	-	.	-	.
FC(F)(F)c1cccc(-c2nc(-c3ccncc3)no2)c1	50	.	-	-	-	-
CC(C)(C)NC(=O)CN(Cc1cccs1)C(=O)CCN1CCc2ccccc21	-	-	-	-	-	-
COc1ccc(CCNC(=O)CS(=O)(=O)c2cn(CC(=O)N(C(C)C)C(C)C)c3ccccc23)cc1OC	-	-	-	-	-	-
Cc1cccc(NC(=S)N/N=C/c2ccc([N+](=O)[O-])s2)c1	44	-	-	-	-	-
Cc1ccc(N2CC(C(=O)N/N=C/c3sccc3C)CC2=O)cc1 (stereo not drawn)	-	-	4.6	-	-	-
CC/C(=C\c1ccc(N(C)C)cc1)c1ccncc1	67	.	-	-	-	-
Cc1ccc(S/C=C\C(=O)c2ccccc2)cc1	42	-	-	-	-	-
O=C(O)c1cccc(N2C(=O)c3cccc4cccc(c34)C2=O)c1	-	-	-	-	-	-
O=C(/C=C/c1ccc(Cl)cc1Cl)NC(=S)Nc1ccccn1	38	-	-	-	-	-
Cc1cc2cc(CNC(=O)C3CC3)ccc2n1C	40	-	-	-	-	-
O=C(COC(=O)[C@@H]1CCCN1C(=O)c1cccs1)NCCc1ccccc1	36	-	-	-	-	-
Cn1ccsc1=NC(=O)c1ccc(Cl)cc1	43	-	-	-	-	-
CCCCNC(=S)NCc1ccc2c(c1)cc(C)n2C	-	-	-	-	-	-
CC(C)[C@H](NC(=O)c1ccc(Cl)cc1Cl)C(=O)N1CCC[C@H]1C(=O)NCCc1ccccc1Cl	.	.	-	.	.	.
